Measured values as given in ChEMBL document CHEMBL1138053, “Design, synthesis, and structure-activity relationships of thieno[2,3-b]pyridin-4-one derivatives as a novel class of potent, orally active, non-peptide luteinizing hormone-releasing hormone receptor antagonists” (J Med Chem, 2006).

Molecular target: T1, Gonadotropin-releasing hormone receptor (Homo sapiens, UniProt P30968)
T1 sequence (P30968 whole entry): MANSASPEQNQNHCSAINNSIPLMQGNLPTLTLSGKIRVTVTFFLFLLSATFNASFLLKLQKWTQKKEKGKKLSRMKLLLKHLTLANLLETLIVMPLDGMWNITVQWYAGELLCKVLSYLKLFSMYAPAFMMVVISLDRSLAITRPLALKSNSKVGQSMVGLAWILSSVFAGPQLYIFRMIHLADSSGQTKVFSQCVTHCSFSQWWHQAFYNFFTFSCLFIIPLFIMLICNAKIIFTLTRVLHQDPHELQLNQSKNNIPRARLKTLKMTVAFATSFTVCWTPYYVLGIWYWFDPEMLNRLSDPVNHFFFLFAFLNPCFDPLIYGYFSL
Test: Inhibition of [125I]leuprorelin binding to human recombinant LHRH receptor expressed in CHO cells
Assay type: cell-based
Conditions: not given
For `CC(C)C(=O)c1cn(Cc2c(F)cccc2F)c2sc(-c3ccc(NC(=O)CN)cc3)c(CN(C)Cc3ccccc3)c2c1=O`, the IC50 was 9 nM.
In the case of `CCOC(=O)c1cn(Cc2cccc(OC)c2)c2sc(-c3ccc(OC)cc3)c(CN(C)Cc3ccccc3)c2c1=O`, the IC50 is reported as 400 nM.
`CCOC(=O)c1cn(Cc2ccccc2OC)c2sc(-c3ccc(OC)cc3)c(CN(CC)Cc3ccccc3)c2c1=O` showed an IC50 of 300 nM.
For `CCOC(=O)c1cn(C)c2sc(-c3ccc(OC)cc3)c(CN(C)Cc3ccccc3)c2c1=O`, the IC50 was 5000 nM.
`CCOC(=O)c1cn(Cc2cccc(F)c2)c2sc(-c3ccc(OC)cc3)c(CN(C)Cc3ccccc3)c2c1=O` showed an IC50 of 300 nM.
With `CC(C)C(=O)c1cn(Cc2c(F)cccc2F)c2sc(-c3ccc(NC(=O)C4(O)CC4)cc3)c(CN(C)Cc3ccccc3)c2c1=O` the IC50 was 0.1 nM.
`CCOC(=O)c1cn(Cc2ccccc2F)c2sc(-c3ccc(N(C)C(=O)NC)cc3)c(CN(C)Cc3ccccc3)c2c1=O` gave an IC50 of 2 nM.
For `CCOC(=O)c1cn(Cc2ccc(F)cc2)c2sc(-c3ccc(OC)cc3)c(CN(C)Cc3ccccc3)c2c1=O`, the IC50 was 400 nM.
`CCOC(=O)c1cn(Cc2ccccc2F)c2sc(-c3ccc(NC(=O)c4ccccc4)cc3)c(CN(C)Cc3ccccc3)c2c1=O` gave an IC50 of 1 nM.
With `CCOC(=O)c1cn(Cc2c(F)cccc2F)c2sc(-c3ccc(NC(=O)C(C)C)cc3)c(CN(C)Cc3ccccc3)c2c1=O` the IC50 was 0.2 nM.
In the case of `CC(C)C(=O)c1cn(Cc2c(F)cccc2F)c2sc(-c3ccc(NC(=O)C(C)(C)O)cc3)c(CN(C)Cc3ccccc3)c2c1=O`, the IC50 is reported as 0.2 nM.
With `CCOC(=O)c1cn(Cc2ccccc2F)c2sc(-c3ccc(NC(=O)Nc4ccccc4)cc3)c(CN(C)Cc3ccccc3)c2c1=O` the IC50 was 30 nM.
For `CC(C)C(=O)c1cn(Cc2c(F)cccc2F)c2sc(-c3ccc(NC(=O)CO)cc3)c(CN(C)Cc3ccccc3)c2c1=O`, the IC50 was 0.2 nM.
With `CCOC(=O)c1cn(Cc2ccccc2F)c2sc(-c3ccc(NC(=O)CC)cc3)c(CN(C)Cc3ccccc3)c2c1=O` the IC50 was 0.4 nM.
`CCOC(=O)c1cn(Cc2ccccc2OC)c2sc(-c3ccc(OC)cc3)c(CN(C)C)c2c1=O` showed an IC50 of 500 nM.
`CCOC(=O)c1cn(Cc2ccccc2F)c2sc(-c3ccc(N)cc3)c(CN(C)Cc3ccccc3)c2c1=O` gave an IC50 of 40 nM.
Work on `CC(C)C(=O)Nc1ccc(-c2sc3c(c2CN(C)Cc2ccccc2)c(=O)c(C(=O)C(C)C)cn3Cc2c(F)cccc2F)cc1` yielded an IC50 of 0.2 nM.
For `CCC(=O)Nc1ccc(-c2sc3c(c2CN(C)Cc2ccccc2)c(=O)c(C(=O)NC(C)C)cn3Cc2c(F)cccc2F)cc1`, the IC50 was 8 nM.
Work on `CCOC(=O)c1cn(Cc2ccc(OC)cc2)c2sc(-c3ccc(OC)cc3)c(CN(C)Cc3ccccc3)c2c1=O` yielded an IC50 of 300 nM.
Molecule `CCOC(=O)c1cn(Cc2ccccc2F)c2sc(-c3ccc(NC(=O)NC)cc3)c(CN(C)Cc3ccccc3)c2c1=O` has an IC50 of 0.07 nM.
With `CCOC(=O)c1cn(Cc2ccccc2)c2sc(-c3ccc(OC)cc3)c(CN(C)Cc3ccccc3)c2c1=O` the IC50 was 200 nM.
Work on `CC(C)C(=O)Nc1ccc(-c2sc3c(c2CN(C)Cc2ccccc2)c(=O)c(C(=O)c2ccccc2)cn3Cc2c(F)cccc2F)cc1` yielded an IC50 of 0.1 nM.
Molecule `CCOC(=O)c1cn(Cc2ccccc2OC)c2sc(-c3ccc(OC)cc3)c(C)c2c1=O` has an IC50 of 10000 nM.
In the case of `CCOC(=O)c1cn(Cc2ccccc2)c2sc(-c3ccc(NC(=O)C(C)C)cc3)c(CN(C)Cc3ccccc3)c2c1=O`, the IC50 is reported as 0.6 nM.
In the case of `CCOC(=O)c1cn(Cc2ccccc2OC)c2sc(-c3ccc(OC)cc3)c(CNCc3ccccc3)c2c1=O`, the IC50 is reported as 2000 nM.
Molecule `CC(C)C(=O)Nc1ccc(-c2sc3c(c2CN(C)Cc2ccccc2)c(=O)c(C(O)C(C)C)cn3Cc2c(F)cccc2F)cc1` (stereo unspecified) has an IC50 of 0.4 nM.
`CCOC(=O)c1cn(Cc2ccccc2F)c2sc(-c3ccc(OC)cc3)c(CN(C)Cc3ccccc3)c2c1=O` showed an IC50 of 30 nM.
`CCOC(=O)c1cn(Cc2ccccc2[N+](=O)[O-])c2sc(-c3ccc(OC)cc3)c(CN(C)Cc3ccccc3)c2c1=O` showed an IC50 of 100 nM.
With `CCOC(=O)c1cn(Cc2ccccc2OC)c2sc(-c3ccc(OC)cc3)c(CN(Cc3ccccc3)C(C)=O)c2c1=O` the IC50 was 7000 nM.
`CCOC(=O)c1cn(Cc2c(F)cccc2F)c2sc(-c3ccc(NC(=O)NC)cc3)c(CN(C)Cc3ccccc3)c2c1=O` gave an IC50 of 0.06 nM.
Molecule `CNC(=O)Nc1ccc(-c2sc3c(c2CN(C)Cc2ccccc2)c(=O)c(C(=O)C(C)C)cn3Cc2c(F)cccc2F)cc1` has an IC50 of 0.1 nM.
Molecule `CCOC(=O)c1cn(Cc2ccccc2C#N)c2sc(-c3ccc(OC)cc3)c(CN(C)Cc3ccccc3)c2c1=O` has an IC50 of 100 nM.
For `CCOC(=O)c1cn(Cc2ccccc2F)c2sc(-c3ccc(NC(C)=O)cc3)c(CN(C)Cc3ccccc3)c2c1=O`, the IC50 was 2 nM.
Molecule `CCC(=O)c1cn(Cc2c(F)cccc2F)c2sc(-c3ccc(NC(=O)C(C)C)cc3)c(CN(C)Cc3ccccc3)c2c1=O` has an IC50 of 0.4 nM.
For `CCOC(=O)c1cn(Cc2ccccc2OC)c2sc(-c3ccccc3OC)c(CN(C)Cc3ccccc3)c2c1=O`, the IC50 was 700 nM.
For `CCOC(=O)c1cn(Cc2ccccc2)c2sc(-c3cccc(OC)c3)c(CN(C)Cc3ccccc3)c2c1=O`, the IC50 was 500 nM.
In the case of `CCOC(=O)c1cn(Cc2c(F)cccc2F)c2sc(-c3ccc(NC(=O)CC)cc3)c(CN(C)Cc3ccccc3)c2c1=O`, the IC50 is reported as 0.1 nM.
With `CCOC(=O)c1cnc2sc(-c3ccc(OC)cc3)c(CN(C)Cc3ccccc3)c2c1O` the IC50 was > 20000 nM.
For `CCOC(=O)c1cn(Cc2ccccc2OC)c2sc(-c3ccccc3)c(CN(C)Cc3ccccc3)c2c1=O`, the IC50 was 200 nM.

Same assay, conditions: cho
Molecule `CCOC(=O)c1cn(Cc2ccccc2F)c2sc(-c3ccc(OC)cc3)c(CN(C)Cc3ccccc3)c2c1=O` has an IC50 of 30 nM.

Molecular target: T2, Gonadotropin-releasing hormone receptor (Rattus norvegicus, UniProt P30969)
T2 sequence (P30969 whole entry): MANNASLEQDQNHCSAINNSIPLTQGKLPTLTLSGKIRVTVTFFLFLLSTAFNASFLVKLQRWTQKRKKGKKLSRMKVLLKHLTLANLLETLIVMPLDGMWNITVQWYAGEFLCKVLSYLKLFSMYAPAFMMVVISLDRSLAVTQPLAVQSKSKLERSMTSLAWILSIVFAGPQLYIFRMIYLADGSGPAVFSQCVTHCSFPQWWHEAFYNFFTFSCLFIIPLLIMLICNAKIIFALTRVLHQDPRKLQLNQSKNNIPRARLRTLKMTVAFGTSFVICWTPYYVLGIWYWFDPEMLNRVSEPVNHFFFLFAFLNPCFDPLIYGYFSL
Test: Inhibition of [125I]leuprorelin binding to rat anterior pituitary LHRH receptor
Conditions: not given
For `CC(C)C(=O)c1cn(Cc2c(F)cccc2F)c2sc(-c3ccc(NC(=O)C4(O)CC4)cc3)c(CN(C)Cc3ccccc3)c2c1=O`, the IC50 was 150 nM.
With `CNC(=O)Nc1ccc(-c2sc3c(c2CN(C)Cc2ccccc2)c(=O)c(C(=O)C(C)C)cn3Cc2c(F)cccc2F)cc1` the IC50 was 200 nM.

Molecular target: T1, Gonadotropin-releasing hormone receptor
Test: Inhibition of LHRH-stimulated arachidonic acid release in CHO cells expressing human LHRH receptor
Assay type: functional, cell-based
Conditions: not given
Method in brief: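 CHO cells stably expressing human or monkey LHRH receptor, seeded at 4 × 10⁴ cells/well and cultured 1 day, then labelled 1 day with [³H]arachidonic acid (11 kBq/well). Washed in DMEM with 20 mM HEPES and 0.2% BSA, preincubated with compound 60 min at 37 °C, then stimulated with LHRH (1 nM) for 40 min at 37 °C.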
`CC(C)C(=O)c1cn(Cc2c(F)cccc2F)c2sc(-c3ccc(NC(=O)C4(O)CC4)cc3)c(CN(C)Cc3ccccc3)c2c1=O` gave an IC50 of 0.1 nM.
For `CNC(=O)Nc1ccc(-c2sc3c(c2CN(C)Cc2ccccc2)c(=O)c(C(=O)C(C)C)cn3Cc2c(F)cccc2F)cc1`, the IC50 was 0.07 nM.

Test system: not listed separately
Test: Distribution coefficient, log D of the compound
Conditions: octanol/water
`CC(C)C(=O)Nc1ccc(-c2sc3c(c2CN(C)Cc2ccccc2)c(=O)c(C(=O)C(C)C)cn3Cc2c(F)cccc2F)cc1` showed a logD of 6.33.

Molecular target: T3, Gonadotropin-releasing hormone receptor (Homo sapiens) (UniProt P30968)
T3 sequence (whole entry): T1 sequence (P30968 whole entry)
Test: Inhibition of [125I]leuprorelin binding to human recombinant LHRH receptor at 20 uM
Conditions: not given
Method in brief: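 Membranes (0.2 mg/mL) from CHO cells stably expressing cloned human LHRH receptor, incubated 60 min at 25 °C with [125I]leuprorelin and test compound in Tris buffer pH 7.5 containing EDTA, BSA, NaN3 and protease inhibitors. Bound ligand separated by filtration on PEI-coated glass-fibre filters. Nonspecific binding taken with 1 µM unlabelled leuprorelin.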
For `CCOC(=O)c1cn(Cc2ccccc2OC)c2sc(-c3ccc(OC)cc3)c(CNc3ccccc3)c2c1=O`, the inhibition was 42%.
